The results in this text go back to ChEMBL document CHEMBL6092204, “Synthesis of pyridyl pyrimidine hedgehog signaling pathway inhibitors and their antitumor activity in human pancreatic cancer” (Eur J Med Chem, 2024).

pIC50: −log10 of the molar value. The source made the active and inactive calls. The calls are words filed in the database; no cut-off is given here.

Assay [1] in a line: Inhibition of Hh signaling pathway in mouse NIH3T3 cells incubated for 48 hrs by Gli luciferase reporter assay. Format: cell-based. The settings on record: NIH3T3, 48 h. In short, it runs like this:
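Reporter cells were seeded in 96-well plates, incubated overnight, then treated for 48 h. Lysate luciferase activity was measured with a dual-luciferase system, and firefly signal was normalised to Renilla.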

For assay [2], the system named is PANC-1. Description: Induction of apoptosis in human PANC-1 cells assessed as necrotic cells at 10 uM incubated for 48 hrs by Annexin V-FITC/PI staining based flow cytometry (reference value: 2.24 %). Format: functional. Background: In flow cytometry, cells or beads pass a laser one at a time.
Assay [3] relates to PANC-1. The experiment in a line: Induction of apoptosis in human PANC-1 cells assessed as early apoptotic cells at 10 uM incubated for 48 hrs by Annexin V-FITC/PI staining based flow cytometry (reference value: 1.88 %). Format: functional.
For assay [4], the system named is PANC-1. The experiment in a line: Induction of apoptosis in human PANC-1 cells assessed as late apoptotic cells at 10 uM incubated for 48 hrs by Annexin V-FITC/PI staining based flow cytometry (reference value: 2.74 %). Type of assay: functional.
The test system of assay [5] is BXPC-3. The experiment in a line: Induction of apoptosis in human BXPC-3 cells assessed as viable cells at 10 uM incubated for 48 hrs by Annexin V-FITC/PI staining based flow cytometry (reference value: 91.5 %). Format: functional. The settings on record: read-out: Activity.
The test system of assay [6] is BxPC-3. The experiment in a line: Antitumor activity aginst human BxPC-3 cells xenografted in BALB/c nude mouse assessed as tumor growth inhibition at 15 mg/kg, ip qd for 21 days. Particulars: time 21.0 day. For orientation: In xenograft studies the graft and the host belong to different species.
Assay [7] has as its system BXPC-3. The experiment in a line: Induction of apoptosis in human BXPC-3 cells assessed as early apoptotic cells at 10 uM incubated for 48 hrs by Annexin V-FITC/PI staining based flow cytometry (reference value: 1.11 %). Format: functional.
Assay [8] deals with BXPC-3. The experiment in a line: Induction of apoptosis in human BXPC-3 cells assessed as late apoptotic cells at 10 uM incubated for 48 hrs by Annexin V-FITC/PI staining based flow cytometry (reference value: 6.72 %). Format: functional.
Assay [9] has as its system BXPC-3. The experiment in a line: Induction of apoptosis in human BXPC-3 cells assessed as necrotic cells at 10 uM incubated for 48 hrs by Annexin V-FITC/PI staining based flow cytometry (reference value: 0.71 %). Format: functional.
Assay [10] deals with PANC-1. The experiment in a line: Induction of apoptosis in human PANC-1 cells assessed as viable cells at 10 uM incubated for 48 hrs by Annexin V-FITC/PI staining based flow cytometry (reference value: 93.2 %). Type of assay: functional. The settings on record: read-out: Activity.

Consider `CCOc1ccc(NC(=O)c2ccc(Nc3nccc(-c4cccnc4)n3)cc2)cc1`, for which the pIC50 (usually the negative decadic logarithm of the IC50, by convention in mol/L) in assay [1] was 7.91.

With `CNCc1ccc(C)c(NC(=O)c2ccc(Nc3nc(-c4ccccc4)c4ccccc4n3)cc2)c1` [BMS-833923], in [1], the negative-log IC50 (pIC50) was 8.26.

For `COc1cc(NC(=O)c2ccc(Nc3nccc(-c4cccnc4)n3)cc2)cc(OC)c1`, in assay [1], the negative-log IC50 (pIC50) was 7.53.

Compound `O=C(Nc1cccnc1)c1ccc(Nc2nccc(-c3cccnc3)n2)cc1` showed a negative-log IC50 (pIC50) in assay [1] of 7.55.

In [1], `COc1ccccc1NC(=O)c1ccc(Nc2nccc(-c3cccnc3)n2)cc1` showed a pIC50 of 8.04.

In [1], `Cc1cc(F)cc(NC(=O)c2ccc(Nc3nccc(-c4cccnc4)n3)cc2)c1` had a pIC50 of 7.99.

As for `O=C(Nc1ccc(Cl)cc1)c1ccc(Nc2nccc(-c3cccnc3)n2)cc1`, in assay [1], the pIC50 is 7.61.

As for `O=C(Nc1cccc(C(F)(F)F)c1)c1ccc(Nc2nccc(-c3cccnc3)n2)cc1`, the pIC50 in [1] is 7.59.

Turning to `Cc1cccc(NC(=O)c2ccc(Nc3nccc(-c4cccnc4)n3)cc2)c1`, in assay [1], the pIC50 was 7.86.

For the compound `COc1ccc(NC(=O)c2ccc(Nc3nccc(-c4cccnc4)n3)cc2)cc1`, in assay [1], the pIC50 is 7.85.

In [1], `COc1ccc(NC(=O)c2ccc(Nc3nccc(-c4cccnc4)n3)cc2)cc1OC` showed a pIC50 of 7.65.

Turning to `O=C(Nc1ccc(N2CCOCC2)cc1)c1ccc(Nc2nccc(-c3cccnc3)n2)cc1`, the pIC50 in assay [1] was 7.76.

As for `Cc1ccccc1NC(=O)c1ccc(Nc2nccc(-c3cccnc3)n2)cc1`, the pIC50 in assay [1] was 7.84.

`COc1cc(NC(=O)c2ccc(Nc3nccc(-c4cccnc4)n3)cc2)cc(OC)c1OC` gave a pIC50 in assay [1] of 7.73.

In the case of `O=C(Nc1ccc(N2CCOCC2)c(F)c1)c1ccc(Nc2nccc(-c3cccnc3)n2)cc1`, the negative logarithm of the IC50 (pIC50) in assay [1] is 7.47.

The compound `CN1CCN(c2ccc(NC(=O)c3ccc(Nc4nccc(-c5cccnc5)n4)cc3)cc2)CC1` gave a pIC50 in assay [1] of 8.35.

Consider `CS(=O)(=O)c1ccc(C(=O)Nc2ccc(Cl)c(-c3ccccn3)c2)c(Cl)c1` [VISMODEGIB], for which the Activity is 2.68% in [2]; 2.2% in assay [3]; 3.3% in [4]; 1.05% in assay [7]; 7.55% in assay [8]; 0.77% in [9]. Moreover, the values for the viability at 10 µM in assay [5] and in assay [10] were 90.6% and 91.8%, respectively. Also, the inhibition result in [6] was “Active”. The compound also showed a pIC50 in assay [1] of 7.82.

For `O=C(Nc1ccc(F)cc1)c1ccc(Nc2nccc(-c3cccnc3)n2)cc1`, the pIC50 in assay [1] is 7.45.

In the case of `Cc1ccc(NC(=O)c2ccc(Nc3nccc(-c4cccnc4)n3)cc2)cc1F`, in assay [1], the pIC50 is 7.33.

Regarding `O=C(Nc1cccc(F)c1)c1ccc(Nc2nccc(-c3cccnc3)n2)cc1`, the pIC50 in assay [1] was 7.80.
